Data set [1] in a line: Metabolic stability in liver tissue homogenate, HPLC. The conditions noted are these: mouse liver tissue homogenate 50 mg/mL, 8 h, mean of n=3. Format: in vitro ADME.
The test system of data set [2] is S. aureus CGMCC 1.90032. In words: Time-kill kinetics. Format: cell-based, Staphylococcus aureus. A digest of the protocol: (§1)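 Counts on MHA at 0, 0.5, 1, 2, 4, 6, 8, 10 and 24 h, in triplicate. MDK99 and MDK99.99 are the minimum times to 99% and 99.99% kill.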
The nature of another data set: ζ-potential. Type of data set: physicochemical. The conditions noted are these: 80 µM in PBS pH 7.4, room temperature.
The nature of data set [3]: CMC determination with ANS fluorescent probe. Format: physicochemical. The note with it: in PBS. Summed up:
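CMC is the crossing point of the 480 nm intensity plotted against log peptide concentration. A parallel run at 80 µM peptide adds LPS or LTA (final 1 µM) to test their effect on assembly.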

The nature of data set [4]: Particle size of self-assembled AMPs. Format: physicochemical. The conditions noted are these: 80 µM peptide, SEM/TEM. A digest of the protocol: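 Test compound at 80 µM, alone or with LPS or LTA (final 1 µM), imaged by SEM and TEM to assess assembly morphology and particle size.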
The test system of data set [5] is trypsin. The experiment in a line: Trypsin resistance of LPS-induced nanofibers versus nanoparticles, HPLC. Type of data set: in vitro ADME. The note with it: n=3. Summed up: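 Peptide (80 µM), LPS (1 µM) and trypsin (10 µM) combined in different orders. In one arm LPS pre-forms nanofibers before trypsin; in another peptide is pre-incubated with trypsin before LPS. A non-specific assembly condition serves as reference. Peptide retention measured by HPLC and expressed as a ratio to that reference; n=3.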

Data set [6] is described as follows: LPS binding assay with BC probe. Set-up: species or system E. coli. The conditions noted are these: BC probe 10 µM, LPS 1 µM, Tris 50 mM pH 7.4; 0.125-64 µM peptide; n=3.
Data set [7] has as its system E. coli CGMCC 1.90026. The experiment in a line: Time-kill kinetics. Type of data set: cell-based, Escherichia coli. The conditions noted are these: 1×, 2× or 4× MIC. Summed up: as §1
In a further data set the test system is E. coli ATCC 25922. The experiment in a line: Serum stability test. Format: in vitro ADME, Escherichia coli. The conditions noted are these: 37°C, 8 h, MIC vs E. coli ATCC 25922.
A short description of data set [8]: Proteolytic stability in trypsin, HPLC. Format: in vitro ADME. The conditions noted are these: trypsin (1 w/v%). Summed up: (§2)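 Test compound (2560 µM) incubated with 1 w/v% trypsin at 37 °C. Aliquots taken at 0.5, 1, 2, 4 and 6 h, diluted to 256 µM in 0.1% TFA/water and quantified by HPLC. Remaining peptide calculated as a time course; n=3.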
Data set [9] can be described thus: LTA binding assay with BC probe. Set-up: species or system S. aureus. The note with it: BC probe 10 µM, LTA 1 µM, Tris 50 mM pH 7.4; 0.125-64 µM peptide; n=3.
The subject of data set [10] is E. coli liposomes (polar lipid extracts). In words: Membrane fluidity assay, Laurdan GP. Format: cell-based, Escherichia coli. The conditions noted are these: 5-80 µM, 1 h, concentration-dependent, n=3.
Data set [11] relates to E. coli CGMCC 1.90026. In words: Mouse mastitis model. Type of data set: in vivo. A digest of the protocol: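 Female ICR mice 10 d post-partum, pups removed 2 h before infection. Under anaesthesia, 0.5 mm trimmed from the fourth nipple pair. Mid-log E. coli CGMCC 1.90026 (PBS-washed, 5×10^3 CFU/mL, 100 µL) given through the nipple duct. 3 h later, test compound (100 or 200 µM) given via the mammary duct. Groups: uninfected, untreated, ceftiofur sodium 200 µM. Mammary TNF-α, IL-1β, IL-6 and IL-2 measured.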

Data set [12] concerns S. aureus CGMCC 1.90032. The experiment in a line: Mouse mastitis model. Format: in vivo. The conditions noted are these: compared with NC group. Summed up:
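Female ICR mice 10 d post-partum, separated from pups 2 h before infection. Under anaesthesia, nipple tip trimmed 0.5 mm. Mid-log S. aureus CGMCC 1.90032 (PBS-washed, 1×10^3 CFU/mL, 100 µL) inoculated via the fourth-pair nipple ducts. Test compound (100 or 200 µM) given intraductally 3 h post-infection. Groups: uninfected, untreated, ceftiofur sodium 200 µM. Mammary and spleen organ indices recorded.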

A further data set concerns S. aureus. The experiment in a line: Membrane fluidity assay, Laurdan GP. The note with it: 5-80 µM, 1 h, n=3. Format: cell-based, Staphylococcus aureus.
Data set [13] concerns E. coli CGMCC 1.90026. The experiment in a line: Membrane integrity, PI uptake by flow cytometry. Type of data set: cell-based, Escherichia coli. The note with it: range over 5-80 µM and both E. coli strains (Fig. 7A, Figure S15A). Summed up: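 Clinical E. coli CGMCC 1.90026 treated with test compound at 5, 20, 40 or 80 µM. Propidium iodide-positive cells counted by flow cytometry as the membrane penetration rate.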

For data set [14], the system named is E. coli CGMCC 1.90026. In words: Mutation-proof concentration. Type of data set: cell-based, Escherichia coli.
Data set [15] relates to S. aureus CGMCC 1.90032. The experiment in a line: Mutation-proof concentration. Type of data set: cell-based, Staphylococcus aureus.
A further data set deals with E. coli. In words: Cytoplasmic membrane potential, DiSC3. Format: cell-based, Escherichia coli. The note with it: DiSC3-5, 5-80 µM, no dose-dependent effect. Summed up: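 Clinical isolate E. coli CGMCC 1.90026 exposed to test compound. Cytoplasmic membrane potential change followed with the potentiometric dye DiSC3-5.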
In a further data set the test system is mouse erythrocytes. The experiment in a line: Hemolysis assay. Format: cell-based. The note with it: 128 μM peptide, 8% mouse erythrocytes, 1 h, OD 540 nm; n=5. Summed up: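 Test compound (1–128 µM final) mixed 1:1 by volume with 8% mouse erythrocytes, 37 °C, 1 h. Spun 1500 rpm, 5 min, and supernatant A540 read. PBS set 0% and 0.1% Triton X-100 set 100%. Hemolysis (%) = (A_peptide−A0)/(A100−A0)×100.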

Data set [16] concerns trypsin. The experiment in a line: Proteolytic stability in trypsin, HPLC. Type of data set: in vitro ADME. The conditions noted are these: 1 w/v% trypsin, after 4 h, HPLC. A digest of the protocol: as §2
For data set [17] the following is noted: cited from earlier work.
The conditions of data set [18]: in comparison to self-assembled nanoparticles CPC-2; cited from earlier work.
The conditions of data set [19]: cited from earlier work. This is another data set of the same source.

Where two headings read alike, the source gives them in different places. Positions of bridges follow the written chain, without caps; N, C: chain ends. Residues, ends and D or L forms follow the SMILES beside them. *: point of attachment. Fmoc = O=C(OCC1c2ccccc2-c2ccccc21)*

For the compound `CC(C)C[C@H](NC(=O)[C@H](CCCCN)NC(=O)OCC1c2ccccc2-c2ccccc21)C(=O)N[C@H](C(=O)N[C@@H](Cc1ccccc1)C(=O)N[C@@H](Cc1ccccc1)C(=O)N[C@@H](CCCCN)C(=O)NCC(=O)N[C@@H](Cc1ccccc1)C(=O)N[C@@H](C)C(=O)N[C@@H](Cc1c[nH]c2ccccc12)C(=O)N[C@@H](CC(N)=O)C(=O)N[C@H](C(=O)N[C@H]1CSSC[C@@H](C(=O)N[C@@H](Cc2c[nH]cn2)C(=O)N[C@@H](CCCNC(=N)N)C(=O)N[C@@H](CCCNC(=N)N)C(=O)N[C@@H](C)C(=O)N[C@@H](CC(N)=O)C(N)=O)NC(=O)[C@H](C(C)C)NC(=O)[C@H](CCCNC(=N)N)NC(=O)[C@H](C(C)C)NC(=O)CNC(=O)[C@H](CC(N)=O)NC(=O)[C@H](CCCNC(=N)N)NC(=O)[C@H](Cc2ccc(O)cc2)NC(=O)[C@H](C(C)C)NC1=O)C(C)C)C(C)C` [FKN] (Fmoc-KLVFFKGFAWNVCVYRNGVRVCHRRAN-NH2; disulfide 13-22), the “peptide retention rate in liver tissue” value in [1] is reported as 33.93%. The “time to complete kill” value in the data set on S. aureus CGMCC 1.90032 [2] (various concentrations) is listed as no more than 1 h. In the data set “ζ-potential”, this compound returned a zeta-potential of 24 mV. In addition, in data set [3] (ANS 25.6 µM, 1 h, fluorescence at 480 nm vs log concentration), the “critical micelle concentration (CMC)” value worked out at 7.94 µM. For the same compound, in data set [4], the “particle sizes of nanoparticles” value was found to be 69.78±11.56 nm. Further, the “protein retention rate of nanofibers” value in the data set with trypsin [5] (80 µM peptide pre-incubated with LPS 1 µM, then trypsin 10 µM 0.5 h) is reported as 90.1%. In the data set on trypsin [5] (80 µM peptide without LPS pre-assembly, trypsin 10 µM 0.5 h), the “protein retention rate of nanoparticles” value came to 76.63%. Further, in data set [6], the “affinity to LPS of E. coli” value is listed as “even greater than that of N6”. Besides, the “time to complete eradication” value in the data set with E. coli CGMCC 1.90026 [7] was no more than 4 h. Further, the “MIC after incubation in 25% serum” value against E. coli ATCC 25922 is reported as “stable MICs”. For the same compound, the amount remaining – broadly, the share of the starting amount still present when the sample was taken – at 6 h, 2560 µM in [8] (peptide retention rate, 1 w/v% trypsin, 6 h, HPLC, mean of n=3) amounted to 44.2%. Besides, the “affinity to LTA of S. aureus” value in [9] is given as “even greater than that of N6”.

As for `CC(C)[C@@H]1NC(=O)CNC(=O)[C@H](CC(N)=O)NC(=O)[C@H](CCCNC(=N)N)NC(=O)[C@H](Cc2ccc(O)cc2)NC(=O)[C@H](C(C)C)NC(=O)[C@@H](NC(=O)[C@@H](NC(=O)[C@H](CC(N)=O)NC(=O)[C@H](Cc2c[nH]c3ccccc23)NC(=O)[C@H](C)NC(=O)[C@H](Cc2ccccc2)NC(=O)CN)C(C)C)CSSC[C@@H](C(=O)N[C@@H](Cc2c[nH]cn2)C(=O)N[C@@H](CCCNC(=N)N)C(=O)N[C@@H](CCCNC(=N)N)C(=O)N[C@@H](C)C(=O)N[C@@H](CC(N)=O)C(N)=O)NC(=O)[C@H](C(C)C)NC(=O)[C@H](CCCNC(=N)N)NC1=O` [N6] (H-GFAWNVCVYRNGVRVCHRRAN-NH2; disulfide 7-16), the “Laurdan GP (membrane fluidity)” value in data set [10] is on record as “significant increase in Laurdan GP”; in the data set on S. aureus, “also increased”. Further, the “histopathology of mammary gland (HE)” value in the data set with E. coli CGMCC 1.90026 [11] is “significant improvement in inflammatory symptoms”. In addition, the “levels of inflammatory factors (TNF-α, IL-1ß, IL-6 and IL-2) in mammary tissue” value with E. coli CGMCC 1.90026 [11] (100 or 200 µM, ELISA, n=4) is given as “significantly reduced”. Besides, the “indices of the mammary gland and spleen” value in the data set with S. aureus CGMCC 1.90032 [12] was “significantly decreased”. Further, the MDK99 in the data set on S. aureus CGMCC 1.90032 [2] (minimum time for 99% sterilization) amounted to 1.45 h. Also, the MDK99.99 in the data set with S. aureus CGMCC 1.90032 [2] (minimum time for 99.99% sterilization) is given as 1.99 h. Moreover, in data set [3] (fluorescence in direct correlation with concentration), the “self-assembly by ANS fluorescence” value is recorded as “incapable of self-assembling”. Further, the “membrane penetration rates toward E. coli” value in the data set with E. coli CGMCC 1.90026 [13] is listed as 2.34 -80.7%. Moreover, the “SI (MPCs/MIC)” value in the data set on E. coli CGMCC 1.90026 [14] and with S. aureus CGMCC 1.90032 [15] was 6.4 in each case. Further, the “time to complete eradication” value in the data set on E. coli CGMCC 1.90026 [7] is recorded as no more than 4 h. In the data set with E. coli, the plasma membrane depolarization entry was “underwent depolarization”.

On to `CC(C)[C@@H]1NC(=O)CNC(=O)[C@H](CC(N)=O)NC(=O)[C@H](CCCNC(=N)N)NC(=O)[C@H](Cc2ccc(O)cc2)NC(=O)[C@H](C(C)C)NC(=O)[C@@H](NC(=O)[C@@H](NC(=O)[C@H](CC(N)=O)NC(=O)[C@H](Cc2c[nH]c3ccccc23)NC(=O)[C@H](C)NC(=O)[C@H](Cc2ccccc2)NC(=O)CN)C(C)C)CSSC[C@@H](C(=O)N[C@@H](Cc2cnc[nH]2)C(=O)N[C@@H](CCCNC(=N)N)C(=O)N[C@@H](CCCNC(=N)N)C(=O)N[C@@H](C)C(=O)N[C@@H](CC(N)=O)C(N)=O)NC(=O)[C@H](C(C)C)NC(=O)[C@H](CCCNC(=N)N)NC1=O` [N6] (H-GFAWNVCVYRNGVRVCHRRAN-NH2; disulfide 7-16), for which, in data set [1], the “peptide retention rate in liver tissue” value is “less than 9.76%”. Further, the hemolysis rate entry with mouse erythrocytes was “no hemolysis”. In the data set on E. coli ATCC 25922, the “MIC after incubation in 25% serum” value is recorded as “twofold”. The degradation in trypsin entry in the data set with trypsin [16] is “completely degraded”. In data set [8], the metabolised at 0.5 h, 2560 µM was greater than 50%.

Turning to BP-KFFVLK-RLKLILKSK [BET], the “time to complete transformation from nanoparticles to nanofibers” value in [17] (LPS induction) is 72 h.

On to BP-KLVFF -RLYLRIGRR [HDMP], for which, in data set [17] (LTA induction), the “time to complete transformation from nanoparticles to nanofibers” value is 48 h.

“Chitosan-GPLGVRGC-PEG2000- CGGG(KLAKLAK)2 [CPC-1]”: in data set [18], the “prolongation of the half-life at the site of infection” value is reported as “fourfold”.

On to FLGALFRALSRLL [PTP-7], for which the stability in serum was 2 h in data set [19] (before self-assembly) and “more than 5 h” in data set [19] (by self-assembly technology).

Source of the values: paper PMC11526549 (Journal of Nanobiotechnology, 2024).
